Active and inactive are the calls of the source. The rule behind the calls is not given here.
Columns and labels:
[1] = (§1) Inhibition of quorum sensing LasI synthase in Pseudomonas aeruginosa PAO1 harboring reporter plasmid lasB-gfp assessed as reduction in lasB expression measured every 15 mins for 12 hrs by GFP-fluorescence assay
[2] = system: Pseudomonas aeruginosa PAO1; experiment: as §1
[3] = system: Pseudomonas aeruginosa; experiment: Growth inhibition of Pseudomonas aeruginosa PAO1 harboring reporter plasmid lasB-gfp
[4] = biological target: T1, HTH-type quorum-sensing regulator RhlR (Pseudomonas aeruginosa (strain ATCC 15692 / PAO1 / 1C / PRS 101 / LMG12228), UniProt P54292); experiment: Inhibition of quorum sensing regulator protein RhlR in Pseudomonas aeruginosa PAO1 harboring reporter plasmid rhlA-gfp assessed as reduction in rhlA expression measured every 15 mins for 12 hrs by GFP-fluorescence assay
T1 sequence (P54292 whole entry): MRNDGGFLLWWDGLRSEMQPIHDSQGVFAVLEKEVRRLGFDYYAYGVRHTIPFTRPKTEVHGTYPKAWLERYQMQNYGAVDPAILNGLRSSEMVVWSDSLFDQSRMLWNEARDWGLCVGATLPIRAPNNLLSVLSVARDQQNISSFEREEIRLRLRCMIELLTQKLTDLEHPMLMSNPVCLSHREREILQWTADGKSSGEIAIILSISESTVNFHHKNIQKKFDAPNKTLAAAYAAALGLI

[5] = system: Pseudomonas aeruginosa PAO1; experiment: Inhibition of quorum sensing LasI synthase in Pseudomonas aeruginosa PAO1 harboring reporter plasmid lasB-gfp assessed as reduction in lasB expression at 10 uM measured every 15 mins for 12 hrs by GFP-fluorescence assay
[6] = Inhibition of quorum sensing regulator protein pqsR in Pseudomonas aeruginosa PAO1 harboring reporter plasmid pqsA-gfp assessed as reduction in pqsA expression measured every 15 mins for 12 hrs by GFP-fluorescence assay
[7] = biological target: T2, HTH-type quorum-sensing regulator RhlR (Pseudomonas aeruginosa (strain ATCC 15692 / PAO1 / 1C / PRS 101 / LMG12228)) (UniProt P54292); experiment: Inhibition of quorum sensing regulator protein RhlR in wild-type Pseudomonas aeruginosa PAO1 assessed as reduction in rhamnolipid level at 10 uM after 24 hrs relative to control
T2 sequence (whole entry): T1 sequence (P54292 whole entry)
How it was run: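 PAO1 subculture diluted 100-fold into ABTGC (OD600 0.1) with 10 µM compound, ∆lasI∆rhlI as negative control. Grown 24 h at 37 °C, 200 rpm; final OD600 read. Supernatant extracted twice with diethyl ether and rhamnolipid quantified by a modified orcinol method. Student's t test, mean ± SD.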

[8] = system: Pseudomonas aeruginosa PAO1; experiment: Inhibition of quorum sensing LasI synthase in wild-type Pseudomonas aeruginosa PAO1 assessed as reduction in elastase production at 10 uM incubated for 24 hrs measured every 10 mins for 3 hrs by BODIPY fluorophore-labelled DQ elastin conjugate based fluorescence assay
How it was run: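 PAO1 wild type, with ∆lasI∆rhlI as negative control, diluted to OD600 0.01 in 5 mL ABTGC with 10 µM compound. Grown 24 h at 37 °C, 200 rpm. Cleared supernatant assayed with BODIPY FL-labelled DQ elastin; fluorescence (ex 490/em 520 nm) read every 10 min for 3 h. Student's t test, mean ± SD.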

[9] = system: Pseudomonas aeruginosa; experiment: Antibacterial activity against Pseudomonas aeruginosa in bacterial coated silicone implanted BALB/c mouse assessed as reduction in biofilm formation at 10 uM measured at 24 hrs post infection; assay type: functional
How it was run: (§2)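 Female BALB/c mice, 8 weeks old. A 4 mm silicone tube was incubated 18 h at 37 °C in 0.9% NaCl with P. aeruginosa (OD600 0.1), then inserted into the peritoneal cavity under ketamine/xylazine. At 2 h post-infection, 200 µL of 10 µM compound (EtOH stock diluted in 20% hydroxypropyl-β-cyclodextrin/saline) was injected at the implant site; vehicle for controls. At 24 h, CFU/mL counted from sonicated implants and homogenized spleens on LB; Mann-Whitney U test.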

[10] = system: Pseudomonas aeruginosa; experiment: Effect on GFP fluorescence output signal in Pseudomonas aeruginosa PAO1 at 10 uM measured every 15 mins for 12 hrs; assay type: ADME
How it was run: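 PAO1-gfp control strain, handled as the lasB-gfp reporter assay. Overnight LB culture diluted in ABTGC to OD600 0.02 and mixed with compound, final 10 µM, DMSO 0.1% final. Incubated at 37 °C; OD600 and GFP fluorescence (ex 485/em 535 nm) read every 15 min for at least 12 h, in triplicate.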

[11] = system: RAW264.7; experiment: Cytotoxicity against mouse RAW264.7 cells at 100 uM measured after 16 hrs by Alamar blue assay; assay type: cell-based; settings: raw264.7, 16 h
How it was run: (§3)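 RAW264.7 macrophages in DMEM with 10% FBS, 1 × 10^5 per well, grown 16 h. Cells were washed with PBS and exposed to compound at 0, 0.01, 0.1, 1, 10 or 100 µM for 16 h at 37 °C, 5% CO2. Alamar Blue added, 3 h incubation, OD595 read. Triplicates, mean±s.d., compared with DMSO.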

[12] = system: Pseudomonas aeruginosa PAO1; experiment: Inhibition of quorum sensing LasI synthase in Pseudomonas aeruginosa PAO1 harboring reporter plasmid lasB-gfp at 10 uM in presence of bovine serum albumin measured after 18 hrs by GFP-fluorescence assay
How it was run: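 BSA dissolved in ABTGC at 100 mg/mL, then 2-fold serially diluted across rows; compound final 10 µM. PAO1-lasB-gfp, grown overnight in LB, added at OD600 0.02 in ABTGC. GFP/OD read after 18 h at 37 °C.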

[13] = system: RAW264.7; experiment: Cytotoxicity against mouse RAW264.7 cells at 0.01 to 10 uM measured after 16 hrs by Alamar blue assay; assay type: cell-based; settings: raw264.7, 16 h; how it was run: as §3
[14] = system: Pseudomonas aeruginosa; experiment: Antibacterial activity against Pseudomonas aeruginosa infected in BALB/c mouse assessed as reduction in bacterial dissemination in spleen at 10 uM measured at 24 hrs post infection; assay type: functional; how it was run: as §2
[15] = biological target: T2, HTH-type quorum-sensing regulator RhlR (Pseudomonas aeruginosa (strain ATCC 15692 / PAO1 / 1C / PRS 101 / LMG12228)); experiment: Inhibition of quorum sensing regulator protein RhlR in wild-type Pseudomonas aeruginosa PAO1 assessed as reduction in pyocyanin level at 10 uM after 48 hrs
How it was run: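 PAO1 wild type, with ∆lasI∆rhlI as negative control, standardized to OD600 0.1 and diluted 100-fold into 25 mL King's medium with 10 µM compound. Grown 48 h at 37 °C, 200 rpm; final OD600 read. Pyocyanin extracted from supernatant with chloroform then 0.2 M HCl; absorbance read on the aqueous layer. Student's t test.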

Row | SMILES | IC50 [1] [nM] | growth inhibition (GI) [3] | other results
1 | O=C(NS(=O)(=O)c1ccccc1)c1ccccc1 | 36200 | – | inhibition [2]: Dose-dependent effect
2 | C=CCSSc1nnc(N)s1 | 2280 | Non-Toxic | inhibition [2]: Dose-dependent effect
3 | C=CCSSc1nc2ccc(Cl)cc2s1 | 780 | Non-Toxic | –
4 | c1ccc(SSc2nc3ccccc3s2)cc1 | 1340 | Non-Toxic | –
5 | COc1ccc(SSc2nc3ccccc3s2)cc1 | 1660 | Non-Toxic | –
6 | C=CCSS/C=C/C[S+]([O-])CC=C (configuration not stated) [AJOENE] | 15000 | Non-Toxic | IC50 [4]: 50000 nM
7 | C=CCCSc1nc2ccccc2s1 | – | Non-Toxic | inhibition [2]: inactive
8 | Clc1ccc(Sc2nc3ccccc3s2)cc1 | – | Non-Toxic | inhibition [2]: inactive
9 | C=CCSSc1nc2cc(OC)ccc2o1 | 3450 | Non-Toxic | –
10 | C=CCSSc1nc2ccc(C(F)(F)F)cc2s1 | 1350 | Non-Toxic | –
11 | CCCSSc1nc2ccccc2s1 | 2200 | Non-Toxic | –
12 | Clc1ccc(SSc2nc3ccc(Cl)cc3s2)cc1 | 3250 | Non-Toxic | –
13 | C=CCSSc1ccccc1C(=O)OC | – | Non-Toxic | inhibition [5]: inactive
14 | CCCSc1nc2ccccc2s1 | – | Non-Toxic | inhibition [2]: inactive
15 | C=CCSSCc1ccccc1 | 20900 | Non-Toxic | –
16 | C=CCSSc1nc2ccc(C)cc2s1 | 1120 | Non-Toxic | –

Row | SMILES | IC50 [1] [nM] | growth inhibition (GI) [3] | other results
17 | c1ccc2sc(SSC3CCCCC3)nc2c1 | 6000 | Non-Toxic | –
18 | C=CCSSc1nc2ccc(Cl)cc2o1 | 4080 | Non-Toxic | –
19 | Cc1ccc2nc(SSc3nc4ccc(C)cc4s3)sc2c1 | 16900 | Non-Toxic | –
20 | C=CCSc1nc2ccccc2s1 | – | Non-Toxic | inhibition [2]: inactive
21 | FC(F)(F)c1ccc2nc(SSc3nc4ccc(C(F)(F)F)cc4s3)sc2c1 | 12100 | Non-Toxic | –
22 | C[S+]([O-])CCCN=C=S (configuration not stated) | 31000 | Non-Toxic | –
23 | C=CCSSc1nc2ccccc2s1 | 980 | Non-Toxic | IC50 [6]: 330 nM; IC50 [4]: 2030 nM; inhibition [7]: 50%; inhibition [2]: Dose-dependent effect; inhibition [8]: Active; Activity [9]: Active; Activity [10]: Non-Toxic; Activity [11]: Toxic; inhibition [12]: Active; Activity [13]: Non-Toxic; Activity [14]: Active; inhibition [15]: Active
24 | c1ccc2sc(SSc3nc4ccccc4s3)nc2c1 [BENZOTHIAZYL DISULFIDE] | 14500 | Non-Toxic | –
25 | CCOc1ccc2nc(SSc3nc4ccc(OCC)cc4s3)sc2c1 | 45400 | Non-Toxic | –
26 | CCOc1ccc2nc(SSc3ccc(Cl)cc3)sc2c1 | 720 | Non-Toxic | –
27 | CCOC(=S)SCC#N | 2140 | – | inhibition [2]: Dose-dependent effect
28 | C=CCSSc1nc2ccc(OCC)cc2s1 | 3580 | Non-Toxic | –
29 | Cc1ccc2nc(SSc3ccc(Cl)cc3)sc2c1 | 680 | Non-Toxic | –
30 | C=CCSSc1nnnn1-c1ccccc1 | – | Non-Toxic | inhibition [5]: inactive
31 | FC(F)(F)c1ccc2nc(SSc3ccc(Cl)cc3)sc2c1 | 580 | Non-Toxic | –
32 | Clc1ccc(SSc2nc3ccccc3s2)cc1 | 560 | Non-Toxic | inhibition [7]: 50%; inhibition [8]: Active; Activity [9]: Active; Activity [10]: Non-Toxic; Activity [11]: Toxic; inhibition [12]: Active; Activity [13]: Non-Toxic; Activity [14]: Active; inhibition [15]: Active
